# Measurements from ChEMBL document CHEMBL1165909, “Analgesic, anti-pyretic and DNA cleavage studies of novel pyrimidine derivatives of coumarin moiety” (Eur J Med Chem, 2010).
# The source made the active and inactive calls. The rule behind the calls is not given here.
# What was measured:
# [1] = tested on: Rattus norvegicus; assay: Acute toxicity in albino Wistar rat assessed as convulsion at up to 3 g/kg, po after 24 hrs; type: organism-based; settings: in vivo, 3000 mg/kg
# Outline: (§1)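 Albino rats of either sex, groups of six, dosed from 100 up to 3000 mg kg^-1 body weight. Watched continuously for 8 h for signs such as altered motor activity, ataxia, tremors, convulsions, sedation and lacrimation. Killed at 24 h; stomach, intestine and liver inspected under magnifying lenses for ulcer-haemorrhagic spots.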
# [2] = tested on: Rattus norvegicus; assay: Analgesic activity in albino Wistar rat assessed as reaction time required for tail flicking at 25 mg/kg, po after 90 mins by tail-flick method (reference value: 3.87 +/- 0.355 sec); type: functional
# [3] = tested on: Rattus norvegicus; assay: Acute toxicity in albino Wistar rat assessed as mortality at up to 3 g/kg, po after 24 hrs; type: organism-based; settings: in vivo, 3000 mg/kg; outline: as §1
# [4] = tested on: Rattus norvegicus; assay: Acute toxicity in albino Wistar rat assessed as ulceration at up to 3 g/kg, po after 24 hrs; type: organism-based; settings: in vivo, 3000 mg/kg; outline: as §1
# [5] = tested on: Nucleic Acid; assay: Induction of Escherichia coli DNA cleavage at 25 mg after 24 hrs by agarose gel electrophoresis method; type: nucleic-acid assay
# Outline: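 E. coli grown in nutrient broth 24 h at 37 °C. Genomic DNA isolated by SDS lysis, phenol (55 °C, 10 min), chloroform:isoamyl alcohol extraction and ethanol precipitation, dissolved in TAE. Compounds at 1 mg/ml in DMF added to DNA, incubated 2 h at 37 °C. Run on agarose gel at 50 V about 30 min, stained with ethidium bromide, bands compared with DNA marker.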
# [6] = tested on: Rattus norvegicus; assay: Acute toxicity in albino Wistar rat assessed as intestine ulcerhaemorrhagic spots at up to 3 g/kg, po after 24 hrs; type: organism-based; settings: in vivo, 3000 mg/kg; outline: as §1
# [7] = tested on: Rattus norvegicus; assay: Acute toxicity in albino Wistar rat assessed as tremors at up to 3 g/kg, po after 24 hrs; type: organism-based; settings: in vivo, 3000 mg/kg; outline: as §1
# [8] = tested on: Rattus norvegicus; assay: Acute toxicity in albino Wistar rat assessed as haemorrhagic spots at up to 3 g/kg, po after 24 hrs; type: organism-based; settings: in vivo, 3000 mg/kg; outline: as §1
# [9] = tested on: Rattus norvegicus; assay: Antipyretic activity against brewer's yeast-induced hyperthermia in albino Wistar rat assessed as change in rectal temperature at 100 mg/kg, po after 3 hrs (reference value: 32.80 +/- 0.09 degC); type: functional
# [10] = tested on: Rattus norvegicus; assay: Analgesic activity in albino Wistar rat assessed as reaction time required for tail flicking at 25 mg/kg, po after 60 mins by tail-flick method (reference value: 4 +/- 0.360 sec); type: functional
# [11] = tested on: Rattus norvegicus; assay: Analgesic activity in albino Wistar rat assessed as reaction time required for tail flicking at 25 mg/kg, po after 30 mins by tail-flick method (reference value: 3.97 +/- 0.287 sec); type: functional
# [12] = tested on: Rattus norvegicus; assay: Antipyretic activity against brewer's yeast-induced hyperthermia in albino Wistar rat assessed as change in rectal temperature at 100 mg/kg, po after 6 hrs (reference value: 33.44 +/- 0.18 degC); type: functional
# [13] = tested on: Rattus norvegicus; assay: Antipyretic activity against brewer's yeast-induced hyperthermia in albino Wistar rat assessed as change in rectal temperature at 100 mg/kg, po after 1 hr (reference value: 33.78 +/- 0.18 degC); type: functional
# [14] = tested on: Rattus norvegicus; assay: Acute toxicity in albino Wistar rat assessed as sedation at up to 3 g/kg, po after 24 hrs; type: organism-based; settings: in vivo, 3000 mg/kg; outline: as §1
# [15] = tested on: Rattus norvegicus; assay: Acute toxicity in albino Wistar rat assessed as stomach ulcerhaemorrhagic spots at up to 3 g/kg, po after 24 hrs; type: organism-based; settings: in vivo, 3000 mg/kg; outline: as §1
# [16] = tested on: Rattus norvegicus; assay: Antipyretic activity against brewer's yeast-induced hyperthermia in albino Wistar rat assessed as change in rectal temperature at 100 mg/kg, po after 5 hrs (reference value: 34.36 +/- 0.14 degC); type: functional
# [17] = tested on: Rattus norvegicus; assay: Antipyretic activity against brewer's yeast-induced hyperthermia in albino Wistar rat assessed as change in rectal temperature at 300 mg/kg, po after 3 hrs (reference value: 32.80 +/- 0.09 degC); type: functional
# [18] = tested on: Rattus norvegicus; assay: Antipyretic activity against brewer's yeast-induced hyperthermia in albino Wistar rat assessed as change in rectal temperature at 300 mg/kg, po after 6 hrs (reference value: 33.44 +/- 0.18 degC); type: functional
# [19] = tested on: Rattus norvegicus; assay: Antipyretic activity against brewer's yeast-induced hyperthermia in albino Wistar rat assessed as change in rectal temperature at 300 mg/kg, po after 5 hrs (reference value: 34.36 +/- 0.14 degC); type: functional
# [20] = tested on: Rattus norvegicus; assay: Antipyretic activity against brewer's yeast-induced hyperthermia in albino Wistar rat assessed as change in rectal temperature at 300 mg/kg, po after 1 hr (reference value: 33.78 +/- 0.18 degC); type: functional
Structure (SMILES),Activity [1],Time [2] [s],Activity [3],Activity [4],Activity [5],Activity [6],Activity [7],Activity [8],T [9] [°C],Time [10] [s],Time [11] [s],T [12] [°C],T [13] [°C],Activity [14],Activity [15],T [16] [°C],T [17] [°C],T [18] [°C],T [19] [°C],T [20] [°C]
Cc1ccc2c(COc3ccc(-c4cc(-c5ccccc5)nc(O)n4)cc3)cc(=O)oc2c1,Non-toxic,7.75,Non-toxic,Non-toxic,Active,Non-toxic,Non-toxic,Non-toxic,32.84,6.25,4.5,32.4,32.4,Non-toxic,Non-toxic,33.1,–,–,–,–
O=c1cc(COc2ccc(-c3cc(-c4ccccc4)nc(O)n3)cc2)c2c(ccc3ccccc32)o1,Non-toxic,8.87,Non-toxic,Non-toxic,Active,Non-toxic,Non-toxic,Non-toxic,32.72,8.25,5,32.68,32.22,Non-toxic,Non-toxic,32.82,–,–,–,–
Cc1ccc2c(COc3ccc(-c4cc(-c5ccccc5)nc(S)n4)cc3)cc(=O)oc2c1,Non-toxic,7.5,Non-toxic,Non-toxic,Active,Non-toxic,Non-toxic,Non-toxic,32.66,7.25,4.5,31.82,32.81,Non-toxic,Non-toxic,32.9,–,–,–,–
O=c1cc(COc2ccc(-c3cc(-c4ccccc4)nc(O)n3)cc2)c2cc(Cl)ccc2o1,Non-toxic,4.25,Non-toxic,Non-toxic,Active,Non-toxic,Non-toxic,Non-toxic,32.64,4.04,4.02,32.61,33.18,Non-toxic,Non-toxic,33.28,–,–,–,–
O=c1cc(COc2ccc(-c3cc(-c4ccccc4)nc(O)n3)cc2)c2ccc3ccccc3c2o1,Non-toxic,7.25,Non-toxic,Non-toxic,Active,Non-toxic,Non-toxic,Non-toxic,32.68,6.25,4.75,32.74,32.25,Non-toxic,Non-toxic,33.44,–,–,–,–
O=c1cc(COc2ccc(-c3cc(-c4ccccc4)nc(S)n3)cc2)c2ccc3ccccc3c2o1,Non-toxic,6.25,Non-toxic,Non-toxic,Active,Non-toxic,Non-toxic,Non-toxic,32,5.25,4.52,32.5,33.01,Non-toxic,Non-toxic,33.09,–,–,–,–
O=c1cc(COc2ccc(-c3cc(-c4ccccc4)nc(S)n3)cc2)c2c(ccc3ccccc32)o1,Non-toxic,–,Non-toxic,Non-toxic,Active,Non-toxic,Non-toxic,Non-toxic,31.98,4.5,4.25,32.66,32.92,Non-toxic,Non-toxic,33.01,–,–,–,–
CC(=O)Oc1ccccc1C(=O)O [ASPIRIN],–,–,–,–,–,–,–,–,–,–,–,–,–,–,–,–,32,32.38,32.3,32.82
Cc1ccc2oc(=O)cc(COc3ccc(-c4cc(-c5ccccc5)nc(O)n4)cc3)c2c1,Non-toxic,6.2,Non-toxic,Non-toxic,Active,Non-toxic,Non-toxic,Non-toxic,32.31,5.46,4.48,32.97,33.18,Non-toxic,Non-toxic,33.12,–,–,–,–
Cc1ccc2c(COc3ccc(-c4cc(-c5ccccc5)nc(N)n4)cc3)cc(=O)oc2c1,Non-toxic,7.5,Non-toxic,Non-toxic,Active,Non-toxic,Non-toxic,Non-toxic,32.6,6.75,5.1,32.8,32.74,Non-toxic,Non-toxic,33.8,–,–,–,–
